Laboratory results taken from ChEMBL document CHEMBL1136157, “Synthesis of 3a,4-dihydro-3H-[1]benzopyrano[4,3-c]isoxazoles, displaying combined 5-HT uptake inhibiting and alpha(2)-adrenoceptor antagonistic activities: a novel series of potential antidepressants” (Bioorg Med Chem Lett, 2003).

target: Sodium-dependent serotonin transporter (Rattus norvegicus) (UniProt P31652); assay: In vivo effective dose required to inhibit p-chloroamphetamine induced excitation in rats upon subcutaneous administration; format: functional, organism-based
How it was run: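 Overnight-starved male Wistar rats (200–250 g) given test compound or solvent sc 1 h before p-chloroamphetamine (5 mg/10 mL/kg, sc). Excitation scored over a 15-min interval starting 45 min after pCA. A score <2 was the all-or-nothing criterion for inhibition (1.0% false positives, n>200). ED50 in mg/kg.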

Sequence of Sodium-dependent serotonin transporter (Rattus norvegicus) (P31652 whole entry): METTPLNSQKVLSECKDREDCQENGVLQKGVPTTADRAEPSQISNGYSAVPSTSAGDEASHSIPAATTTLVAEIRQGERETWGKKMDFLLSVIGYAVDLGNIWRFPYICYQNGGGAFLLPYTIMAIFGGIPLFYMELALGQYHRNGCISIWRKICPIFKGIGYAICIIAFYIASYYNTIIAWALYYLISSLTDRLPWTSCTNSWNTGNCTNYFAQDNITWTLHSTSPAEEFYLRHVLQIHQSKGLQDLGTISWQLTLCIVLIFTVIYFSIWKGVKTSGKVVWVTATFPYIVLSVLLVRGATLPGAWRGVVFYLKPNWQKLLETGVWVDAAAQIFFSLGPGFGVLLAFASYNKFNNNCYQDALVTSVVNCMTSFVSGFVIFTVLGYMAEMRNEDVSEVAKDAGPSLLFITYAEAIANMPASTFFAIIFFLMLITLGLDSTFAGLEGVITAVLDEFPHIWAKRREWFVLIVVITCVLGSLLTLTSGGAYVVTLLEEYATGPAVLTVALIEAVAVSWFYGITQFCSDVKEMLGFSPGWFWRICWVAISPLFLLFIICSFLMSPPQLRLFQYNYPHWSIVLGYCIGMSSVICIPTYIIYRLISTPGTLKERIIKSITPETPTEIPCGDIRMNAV

| Compound | ED50 [mg/kg] |
| --- | --- |
| COc1cc2c(cc1OC)C1=NOC(CN3CCN(CC4=Cc5ccccc5C4)CC3)C1CO2 (stereo unspecified) | 0.32 |
| Fc1ccc2c(c1)CC(CC1CN=CN1)C2 (stereo unspecified) | 2 |
| COc1cc2c(cc1OC)C1=NO[C@@H](CN3CCN(C/C=C/c4ccccc4)CC3)[C@@H]1CO2 (stereo in doubt; (-)5) | 2.5 |
| COc1cc2c(cc1OC)C1=NOC(CN3CCN(Cc4cccc5ccccc45)CC3)C1CO2 (stereo unspecified) | 3.2 |
| COc1cccc2c1CCC[C@H]2CN(C)CCc1ccc2ccoc2c1 | 10 |
| COc1cc2c(cc1OC)C1=NO[C@@H](CN3CCN(C/C=C\c4ccccc4)CC3)[C@@H]1CO2 | 10 |
| COc1ccc2c(c1)OCC1C2=NOC1CN1CCN(C/C=C/c2ccccc2)CC1 (stereo unspecified) | 1.4 |
| COc1cc2c(cc1OC)C1=NOC(CN3CCN(C/C=C(\C)c4ccccc4)CC3)C1CO2 (stereo unspecified) | 0.2 |
| COc1cc2c(cc1OC)C1=NOC(CN3CCN(CCc4ccccc4)CC3)C1CO2 (stereo unspecified) | 10 |
| COc1cc2c(cc1OC)C1=NOC(CN3CCN(Cc4ccc5ccccc5c4)CC3)C1CO2 (stereo unspecified) | 0.79 |
| C(=C\c1ccccc1)/CN1CCN(CC2ON=C3c4ccccc4OCC32)CC1 (stereo unspecified) | 5 |
| COc1cc2c(cc1OC)C1=NOC(CN3CCN(Cc4cnc5ccccc5c4)CC3)C1CO2 (stereo unspecified) | 5 |
| COc1cc2c(cc1OC)C1=NO[C@@H](CN3CCN(C/C=C(\C)c4ccccc4)CC3)[C@@H]1CO2 (stereo in doubt; (-)15g) | > 10 |
| COc1cc2c(cc1OC)C1=NO[C@@H](CN3CCN(C/C=C(\C)c4ccccc4)CC3)[C@@H]1CO2 (stereo in doubt; (+)15g) | 0.5 |
| COc1cc2c(cc1OC)C1=NOC(CN3CCN(C/C=C/c4ccccc4)CC3)C1CO2 (stereo unspecified) | 0.76 |
| COc1cc2c(cc1OC)C1=NO[C@@H](CN3CCN(Cc4ccc5ccccc5c4)CC3)[C@@H]1CO2 (stereo in doubt; (+)15h) | 0.08 |
| COc1cc2c(cc1OC)C1=NOC(CN3CCN(Cc4ccccc4)CC3)C1CO2 (stereo unspecified) | 8 |
| COc1cc2c(cc1OC)C1=NOC(CN3CCN(Cc4cc5ccccc5s4)CC3)C1CO2 (stereo unspecified) | 2.5 |

target: T1, Alpha-2B adrenergic receptor (Homo sapiens, UniProt P18089); assay: In vitro binding affinity towards human alpha-2B adrenergic receptor using [3H]rauwolscine
T1 sequence (P18089 whole entry): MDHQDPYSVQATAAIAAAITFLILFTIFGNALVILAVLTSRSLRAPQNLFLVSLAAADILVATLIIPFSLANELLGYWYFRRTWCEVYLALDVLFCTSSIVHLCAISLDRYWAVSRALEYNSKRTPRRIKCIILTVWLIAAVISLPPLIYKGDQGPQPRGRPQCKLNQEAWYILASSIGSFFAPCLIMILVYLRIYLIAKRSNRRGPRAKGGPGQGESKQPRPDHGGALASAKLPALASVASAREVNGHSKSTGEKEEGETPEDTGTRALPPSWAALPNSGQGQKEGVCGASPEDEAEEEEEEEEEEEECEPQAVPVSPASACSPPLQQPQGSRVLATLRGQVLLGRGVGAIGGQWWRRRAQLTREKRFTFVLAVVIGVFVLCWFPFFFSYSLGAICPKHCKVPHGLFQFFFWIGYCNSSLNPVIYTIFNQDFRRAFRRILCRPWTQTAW

| Compound | Ki [µM] |
| --- | --- |
| COc1cc2c(cc1OC)C1=NOC(CN3CCN(CC4=Cc5ccccc5C4)CC3)C1CO2 (stereo unspecified) | 0.315 |
| Fc1ccc2c(c1)CC(CC1CN=CN1)C2 (stereo unspecified) | 0.023 |
| COc1cc2c(cc1OC)C1=NOC(CN3CCN(Cc4cccc5ccccc45)CC3)C1CO2 (stereo unspecified) | > 1 |
| COc1cccc2c1CCC[C@H]2CN(C)CCc1ccc2ccoc2c1 | 0.011 |
| COc1ccc2c(c1)OCC1C2=NOC1CN1CCN(C/C=C/c2ccccc2)CC1 (stereo unspecified) | 0.016 |
| COc1cc2c(cc1OC)C1=NOC(CN3CCN(C/C=C(\C)c4ccccc4)CC3)C1CO2 (stereo unspecified) | 0.031 |
| COc1cc2c(cc1OC)C1=NOC(CN3CCN(CCc4ccccc4)CC3)C1CO2 (stereo unspecified) | > 1 |
| COc1cc2c(cc1OC)C1=NOC(CN3CCN(Cc4ccc5ccccc5c4)CC3)C1CO2 (stereo unspecified) | 0.049 |
| C(=C\c1ccccc1)/CN1CCN(CC2ON=C3c4ccccc4OCC32)CC1 (stereo unspecified) | 0.002 |
| COc1cc2c(cc1OC)C1=NOC(CN3CCN(Cc4cnc5ccccc5c4)CC3)C1CO2 (stereo unspecified) | > 1 |
| COc1cc2c(cc1OC)C1=NOC(CN3CCN(C/C=C/c4ccccc4)CC3)C1CO2 (stereo unspecified) | 0.042 |
| COc1cc2c(cc1OC)C1=NOC(CN3CCN(Cc4ccccc4)CC3)C1CO2 (stereo unspecified) | 0.995 |
| COc1cc2c(cc1OC)C1=NOC(CN3CCN(Cc4cc5ccccc5s4)CC3)C1CO2 (stereo unspecified) | > 1 |

target: T2, Alpha-2C adrenergic receptor (Homo sapiens, UniProt P18825); assay: In vitro binding affinity towards human adrenergic alpha-2C adrenergic receptor using [3H]rauwolscine
T2 sequence (P18825 whole entry): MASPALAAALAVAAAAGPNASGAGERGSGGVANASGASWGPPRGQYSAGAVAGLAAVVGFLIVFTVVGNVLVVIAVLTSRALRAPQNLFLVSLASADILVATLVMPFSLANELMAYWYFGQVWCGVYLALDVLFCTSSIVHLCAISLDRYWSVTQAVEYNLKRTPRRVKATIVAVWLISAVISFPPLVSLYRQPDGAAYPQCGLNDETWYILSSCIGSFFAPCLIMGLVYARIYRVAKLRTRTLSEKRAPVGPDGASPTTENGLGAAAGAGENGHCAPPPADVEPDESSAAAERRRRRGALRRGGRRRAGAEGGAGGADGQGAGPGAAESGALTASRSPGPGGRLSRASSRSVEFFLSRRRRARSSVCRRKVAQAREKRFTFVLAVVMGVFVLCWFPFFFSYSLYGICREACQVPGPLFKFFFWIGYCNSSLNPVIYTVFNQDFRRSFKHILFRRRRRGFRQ

| Compound | Ki [µM] |
| --- | --- |
| COc1cc2c(cc1OC)C1=NOC(CN3CCN(CC4=Cc5ccccc5C4)CC3)C1CO2 (stereo unspecified) | 0.0047 |
| Fc1ccc2c(c1)CC(CC1CN=CN1)C2 (stereo unspecified) | 0.019 |
| COc1cc2c(cc1OC)C1=NOC(CN3CCN(Cc4cccc5ccccc45)CC3)C1CO2 (stereo unspecified) | 0.089 |
| COc1cccc2c1CCC[C@H]2CN(C)CCc1ccc2ccoc2c1 | 0.0021 |
| COc1ccc2c(c1)OCC1C2=NOC1CN1CCN(C/C=C/c2ccccc2)CC1 (stereo unspecified) | 0.0019 |
| COc1cc2c(cc1OC)C1=NOC(CN3CCN(C/C=C(\C)c4ccccc4)CC3)C1CO2 (stereo unspecified) | 0.0006 |
| COc1cc2c(cc1OC)C1=NOC(CN3CCN(CCc4ccccc4)CC3)C1CO2 (stereo unspecified) | 0.089 |
| COc1cc2c(cc1OC)C1=NOC(CN3CCN(Cc4ccc5ccccc5c4)CC3)C1CO2 (stereo unspecified) | 0.0031 |
| C(=C\c1ccccc1)/CN1CCN(CC2ON=C3c4ccccc4OCC32)CC1 (stereo unspecified) | 0.0017 |
| COc1cc2c(cc1OC)C1=NOC(CN3CCN(Cc4cnc5ccccc5c4)CC3)C1CO2 (stereo unspecified) | 0.03 |
| COc1cc2c(cc1OC)C1=NOC(CN3CCN(Cc4ccccc4)CC3)C1CO2 (stereo unspecified) | 0.089 |
| COc1cc2c(cc1OC)C1=NOC(CN3CCN(Cc4cc5ccccc5s4)CC3)C1CO2 (stereo unspecified) | 0.089 |

target: T3, Alpha-2A adrenergic receptor (Homo sapiens, UniProt P08913); assay: In vitro binding affinity towards human alpha-2A adrenergic receptor using [3H]rauwolscine
T3 sequence (P08913 whole entry): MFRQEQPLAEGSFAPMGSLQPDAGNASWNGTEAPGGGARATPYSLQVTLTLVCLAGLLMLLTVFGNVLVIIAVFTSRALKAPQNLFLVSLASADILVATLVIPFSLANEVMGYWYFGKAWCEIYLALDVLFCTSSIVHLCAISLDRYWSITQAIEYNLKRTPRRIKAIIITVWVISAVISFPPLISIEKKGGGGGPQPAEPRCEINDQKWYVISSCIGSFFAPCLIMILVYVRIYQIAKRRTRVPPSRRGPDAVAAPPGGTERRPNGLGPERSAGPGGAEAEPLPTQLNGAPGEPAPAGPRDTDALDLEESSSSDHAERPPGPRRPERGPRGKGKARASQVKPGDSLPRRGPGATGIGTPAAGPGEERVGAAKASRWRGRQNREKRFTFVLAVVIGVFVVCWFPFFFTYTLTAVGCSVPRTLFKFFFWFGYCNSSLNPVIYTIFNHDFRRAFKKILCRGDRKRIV

| Compound | Ki [µM] |
| --- | --- |
| COc1cc2c(cc1OC)C1=NOC(CN3CCN(CC4=Cc5ccccc5C4)CC3)C1CO2 (stereo unspecified) | 0.022 |
| COc1cc2c(cc1OC)C1=NOC(CN3CCN(Cc4cccc5ccccc45)CC3)C1CO2 (stereo unspecified) | 0.234 |
| COc1cc2c(cc1OC)C1=NOC(CN3CCN(CCc4ccccc4)CC3)C1CO2 (stereo unspecified) | 0.234 |
| COc1cc2c(cc1OC)C1=NOC(CN3CCN(Cc4cnc5ccccc5c4)CC3)C1CO2 (stereo unspecified) | 0.034 |
| COc1cc2c(cc1OC)C1=NOC(CN3CCN(Cc4ccccc4)CC3)C1CO2 (stereo unspecified) | 0.186 |
| COc1cc2c(cc1OC)C1=NOC(CN3CCN(Cc4cc5ccccc5s4)CC3)C1CO2 (stereo unspecified) | 0.098 |

target: Adrenergic receptor alpha-2 (Rattus norvegicus) (UniProt P22086+P19328+P22909); assay: In vivo effective dose required to inhibit xylazine-induced loss of righting in rats upon subcutaneous administration; format: functional, organism-based

| Compound | ED50 [mg/kg] |
| --- | --- |
| COc1cc2c(cc1OC)C1=NOC(CN3CCN(CC4=Cc5ccccc5C4)CC3)C1CO2 (stereo unspecified) | 10 |
| Fc1ccc2c(c1)CC(CC1CN=CN1)C2 (stereo unspecified) | 2.7 |
| COc1cc2c(cc1OC)C1=NO[C@@H](CN3CCN(C/C=C/c4ccccc4)CC3)[C@@H]1CO2 (stereo in doubt; (-)5) | 5 |
| COc1cc2c(cc1OC)C1=NOC(CN3CCN(Cc4cccc5ccccc45)CC3)C1CO2 (stereo unspecified) | > 10 |
| COc1cccc2c1CCC[C@H]2CN(C)CCc1ccc2ccoc2c1 | > 10 |
| COc1ccc2c(c1)OCC1C2=NOC1CN1CCN(C/C=C/c2ccccc2)CC1 (stereo unspecified) | 2 |
| COc1cc2c(cc1OC)C1=NOC(CN3CCN(C/C=C(\C)c4ccccc4)CC3)C1CO2 (stereo unspecified) | 2.5 |
| COc1cc2c(cc1OC)C1=NOC(CN3CCN(CCc4ccccc4)CC3)C1CO2 (stereo unspecified) | > 10 |
| COc1cc2c(cc1OC)C1=NOC(CN3CCN(Cc4ccc5ccccc5c4)CC3)C1CO2 (stereo unspecified) | 5 |
| C(=C\c1ccccc1)/CN1CCN(CC2ON=C3c4ccccc4OCC32)CC1 (stereo unspecified) | 2 |
| COc1cc2c(cc1OC)C1=NOC(CN3CCN(Cc4cnc5ccccc5c4)CC3)C1CO2 (stereo unspecified) | 5 |
| COc1cc2c(cc1OC)C1=NO[C@@H](CN3CCN(C/C=C(\C)c4ccccc4)CC3)[C@@H]1CO2 (stereo in doubt; (-)15g) | > 10 |
| COc1cc2c(cc1OC)C1=NO[C@@H](CN3CCN(C/C=C(\C)c4ccccc4)CC3)[C@@H]1CO2 (stereo in doubt; (+)15g) | 0.32 |
| COc1cc2c(cc1OC)C1=NOC(CN3CCN(C/C=C/c4ccccc4)CC3)C1CO2 (stereo unspecified) | 2.5 |
| COc1cc2c(cc1OC)C1=NO[C@@H](CN3CCN(Cc4ccc5ccccc5c4)CC3)[C@@H]1CO2 (stereo in doubt; (+)15h) | 6.1 |
| COc1cc2c(cc1OC)C1=NOC(CN3CCN(Cc4ccccc4)CC3)C1CO2 (stereo unspecified) | > 10 |
| COc1cc2c(cc1OC)C1=NOC(CN3CCN(Cc4cc5ccccc5s4)CC3)C1CO2 (stereo unspecified) | > 10 |
